Screens deposited in PubChem BioAssay by several laboratories.
Sampled rows, rich in hits. Any-hit rate of the full collection: about 4.6%.
UCH37 DUB inh = inhibitors of human UCH37 deubiquitinase, primary screen, biochemical, Ub-AMC cleavage, fluorescence; Ubiquitin carboxyl-terminal hydrolase isozyme L5 (Homo sapiens), Q9Y5K5; purified proteasome/UCH37; inhibition, % (concentration not given with the values); hit rate 0.33% among 330,000; AID 588478, 2011;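 active = mean inhibition over replicate wells above about 20%, limit read from the data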;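 note: 0% = compound-free wells with enzyme and 100% = wells lacking proteasome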
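Schedule: 30 min plus 25 min, room temperature / Material: human UCH37 within purified proteasomes / Technique: AMC fluorescence intensity at 355/460 nm / Buffer or medium: pH 7.4 Tris-HCl (50 mM) with ovalbumin, ATP-MgCl2, DTT / Controls: wells without proteasome as full block, compound-free enzyme plus substrate as uninhibited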
HDAC3 inhib = HDAC3 deacetylase inhibitors, primary screen, biochemical, fluorescence, cell-free homogeneous. recombinant HDAC3, fluorogenic peptide/trypsin coupled. inhibition, % at 8.3 µM. hit rate 0.15% among 320,000; in the data active = inhibition above about 26%, passing the limit was not always enough
Target sequence (O15379 whole entry, looked up): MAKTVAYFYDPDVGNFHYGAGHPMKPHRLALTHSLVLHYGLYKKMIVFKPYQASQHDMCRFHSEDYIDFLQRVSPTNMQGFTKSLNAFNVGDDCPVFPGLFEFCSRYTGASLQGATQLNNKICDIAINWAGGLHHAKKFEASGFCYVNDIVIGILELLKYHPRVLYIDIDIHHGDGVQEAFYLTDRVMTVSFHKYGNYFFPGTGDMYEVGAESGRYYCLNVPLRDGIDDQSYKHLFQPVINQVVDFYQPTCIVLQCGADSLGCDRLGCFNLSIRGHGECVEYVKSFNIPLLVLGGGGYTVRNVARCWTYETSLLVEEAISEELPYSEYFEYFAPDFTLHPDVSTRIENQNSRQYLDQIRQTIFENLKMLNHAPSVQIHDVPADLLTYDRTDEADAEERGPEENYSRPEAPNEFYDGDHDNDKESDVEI
FAS-TE inh = FAS thioesterase domain inhibitors, primary screen, biochemical, fluorescence intensity, uHTS. recombinant FAS-TE, OMFH fluorogenic substrate, fluorescence endpoint. hit rate 0.67% among 360,000. inhibition, % at 15 µM;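 active = compounds whose normalised, plate-corrected inhibition of enzyme fluorescence in the single-dose primary screen is 50% or more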;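 note: 0% = DMSO with enzyme and 100% = substrate without enzyme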
M18AAP inhibitor = PfM18AAP inhibitors, malaria aminopeptidase, primary screen, biochemical, QFRET, recombinant enzyme; M18 aspartyl aminopeptidase (Plasmodium falciparum 3D7); H-Glu-NHMec fluorogenic cleavage; inhibition, % at 7.35 µM; hit rate 1.2% among 290,000;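 active = inhibition above the campaign mean inhibition over all tested compounds plus 3 SD, cut at about 28% in these data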;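 note: 0% = plate median of test compound wells and 100% = 2 mM ZnCl2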
ALR H2O2 inh = inhibitors of human ALR sulfhydryl oxidase, primary screen, biochemical, H2O2 detection, HRP-luminol luminescence, single point; inhibition, % (no concentration beside the values); purified ALR, DTT oxidation; hit rate 3.8% among 290,000;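 active = mean replicate inhibition above about 79%, with every replicate also reaching it, limit read from the data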
Rtt109 HAT inh = inhibitors of C. albicans Rtt109/Vps75 HAT, primary screen, biochemical, ThioGlo CoA-SH fluorescence, plate reader; purified Rtt109/Vps75, 4 h; hit rate 0.16% among 330,000; inhibition, % at 34.9 µM; AID 540336, 2011; Histone acetyltransferase RTT109 (Candida albicans (strain SC5314 / ATCC MYA-2876)), …;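 active = inhibition of at least 50% in every replicate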
* hit, by the source's call; ? = inconclusive; . = no result given.

SMILES	UCH37 DUB inh	HDAC3 inhib	FAS-TE inh	M18AAP inhibitor	ALR H2O2 inh	Rtt109 HAT inh
Cn1nc(C(F)(F)F)c(C=NOC(=O)c2ccccc2Cl)c1SCc1ccc(Cl)cc1	0.2	.	.	.	.	.
Cc1ccccc1CN(C)C(=O)COC(=O)CSc1ccc([N+](=O)[O-])cc1	4.8	0.2	47.3	.	98.8*	9.3
N#CC1=C2SCN(c3ccccc3)CN2C(=O)CC1c1cccs1 (stereo unspecified)	9.9	4.8	-0.3	37.4*	-11.8	3.4
O=C(CSC1CN(C(c2ccccc2)c2ccccc2)C1)NN=Cc1ccccc1	5.7	.	.	.	.	.
CCc1cc(-c2n[nH]c(=S)n2CC)cs1	1.3	9.3	-14.6	14.2	27.7	-0.2
Cc1ccc(-c2cc(C(=O)Nc3ccc(S(=O)(=O)Nc4onc(C)c4C)cc3)c3ccccc3n2)cc1	2.1	-0.8	5.6	1.1	97.8*	6.5
O=C(Nc1ccccc1O)c1cccc(S(=O)(=O)Nc2ccccc2O)c1	1.8	?	0.6	.	99.4*	-0.9
NC(N)=NN=Cc1ccc(OCc2ccccc2)c(OCc2ccccc2)c1	2.0	.	.	.	.	.
COc1ccc(CCN2C(=O)CSC2=NNC(=O)c2ccc(C(C)(C)C)cc2)cc1OC	5.7	.	.	.	.	.
Oc1ccc(/C(Cc2ccccn2)=N\Nc2ccccc2)c(O)c1	.	4.0	20.1	22.2	99.0*	3.7
COc1cc(CNc2ccc(N3CCN(C(C)=O)CC3)cc2)ccc1OCc1ccc(F)cc1	-2.3	?	0.5	10.2	99.1*	9.1
COC(=O)c1cn(NC(=O)c2cc([N+](=O)[O-])ccc2F)c(=O)c2ccccc12	.	-2.7	42.6	-4.8	96.2*	4.1
O=C(CSc1nncn1-c1ccccc1)Nc1ccc(N2CCOCC2)cc1	4.0	-8.8	-3.7	10.0	98.6*	-1.3
Cc1ccc(OCC(=O)NNC(=O)CCC(=O)NCc2ccccc2)cc1	-1.9	-5.2	-4.7	-12.7	2.7	-3.5
CC(=NNc1ncc(Cl)cc1Cl)c1ccc(OC(F)F)cc1	2.4	.	.	.	.	.
CCCCN1C(=O)/C(=C/C=C2\SCCN2C)SC1=S	8.5	.	-41.8	9.4	.	6.0
Cc1c(Cl)cccc1NC(=O)CSC(N)=O	5.4	1.8	-96.3	1.0	99.1*	6.7
CC(C)(C)C(=O)CSc1ncnc2sc3c(c12)CCC3	4.6	-1.1	9.8	-8.0	2.1	1.9
O=S(=O)(O)c1cccc(N=Nc2c(O)ccc3ccccc23)c1	21.5*	12.0	8.8	-10.2	-25.4	-2.5
O=C1c2ccccc2C(Nc2ccc3c(c2)OCCO3)N1Cc1ccccc1 (stereo unspecified)	-1.6	-0.3	10.1	.	97.6*	-3.5
CCCNC(=O)CS(=O)Cc1nc(-c2cccc(OC)c2)oc1C (stereo unspecified)	9.7	5.2	-5.6	0.4	98.7*	7.1
COC(=O)c1ccc(CON=Cc2ccc(OC)cc2)o1	2.6	.	.	.	.	.
c1ccc(-c2cn3c(n2)-c2ccccc2C3)cc1	-5.2	-5.4	-10.1	-0.2	94.8*	-1.4
CCOc1ccccc1N(CC(=O)NN=C(C)c1cccc(Br)c1)S(C)(=O)=O	0.2	.	.	.	.	.
CCOc1ccccc1C=NNc1ccc(Cl)nn1	1.4	.	.	.	.	.
COc1ccc(NC2CCCN(C(=O)c3ccc4[nH]c(C)c(C)c4c3)C2)cc1 (stereo unspecified)	0.6	5.6	-2.1	16.2	87.7*	-1.9
C=CCOc1ccc2ccccc2c1C=NO	-1.7	.	.	.	.	.
CN(C)c1ccc(/C=N/NC(=O)c2sccc2-n2cccc2)cc1	.	-3.1	-1.0	4.8	98.8*	-1.2
